Assay results published in ChEMBL document CHEMBL1275589, “Molecular epidemiology, sequence types, and plasmid analyses of KPC-producing Klebsiella pneumoniae strains in Israel” (2010).
≈ marks a conversion by molar mass, not a printed value.

Assays:
Klebsiella pneumoniae [1] = test: Antimicrobial activity against carbapenem-resistant KPC-2 producing Klebsiella pneumoniae 365 ST 376 expressing beta-lactamase SHV-1, CTX-M-15 and OXA-4 by agar dilution method
Klebsiella pneumoniae [2] = test: Antimicrobial activity against carbapenem-resistant KPC-2 producing Klebsiella pneumoniae 469 ST 277 expressing beta-lactamase SHV-27, CTX-M-15 and OXA-4 by agar dilution method; format: functional
Klebsiella pneumoniae [3] = test: Antimicrobial activity against carbapenem-resistant KPC-2 producing Klebsiella pneumoniae 588 ST 340 expressing beta-lactamase TEM-1 and SHV-11 by agar dilution method; format: functional
Klebsiella pneumoniae [4] = test: Antimicrobial activity against carbapenem-resistant KPC-2 producing Klebsiella pneumoniae 525 ST 376 expressing beta-lactamase SHV-1 by agar dilution method; format: functional
Klebsiella pneumoniae [5] = test: Antimicrobial activity against carbapenem-resistant KPC-2 producing Klebsiella pneumoniae 475 transformant by agar dilution method; format: functional
Klebsiella pneumoniae [6] = test: Antimicrobial activity against carbapenem-resistant KPC-2 producing Klebsiella pneumoniae 526 ST 376 expressing beta-lactamase SHV-1 by agar dilution method; format: functional
Klebsiella pneumoniae [7] = test: Antimicrobial activity against carbapenem-resistant KPC-2 producing Klebsiella pneumoniae 531 ST 376 expressing beta-lactamase SHV-1 by agar dilution method; format: functional
Klebsiella pneumoniae [8] = test: Antimicrobial activity against KPC-3 producing Klebsiella pneumoniae 557 transformant by agar dilution method; format: functional
Klebsiella pneumoniae [9] = test: Antimicrobial activity against KPC-3 producing Klebsiella pneumoniae 549 ST 327 expressing beta-lactamase TEM-1 and CTX-M-2 by agar dilution method; format: functional
Klebsiella pneumoniae [10] = test: Antimicrobial activity against carbapenem-resistant KPC-2 producing Klebsiella pneumoniae 523 transformant by agar dilution method; format: functional
Escherichia coli = test: Antimicrobial activity against Escherichia coli Genehogs by agar dilution method; format: functional
Procedure, shortened: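 Carbapenem MICs by agar dilution, interpreted per CLSI. FDA Enterobacteriaceae breakpoints applied: susceptible ≤2 μg/ml, intermediate 4 μg/ml, resistant ≥8 μg/ml. Transformants were made in recipient E. coli GeneHogs with purified plasmid DNA.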

Klebsiella pneumoniae [11] = test: Antimicrobial activity against carbapenem-resistant KPC-2 producing Klebsiella pneumoniae 588 transformant by agar dilution method; format: functional
Klebsiella pneumoniae [12] = test: Antimicrobial activity against KPC-3 producing Klebsiella pneumoniae 549 transformant by agar dilution method; format: functional
Klebsiella pneumoniae [13] = test: Antimicrobial activity against carbapenem-resistant KPC-2 producing Klebsiella pneumoniae 365 transformant by agar dilution method; format: functional
Klebsiella pneumoniae [14] = test: Antimicrobial activity against KPC-3 producing Klebsiella pneumoniae 557 ST 258 expressing beta-lactamase TEM-1 by agar dilution method
Klebsiella pneumoniae [15] = test: Antimicrobial activity against carbapenem-resistant KPC-2 producing Klebsiella pneumoniae 525 transformant by agar dilution method; format: functional
Klebsiella pneumoniae [16] = test: Antimicrobial activity against carbapenem-resistant KPC-2 producing Klebsiella pneumoniae 523 ST 340 expressing beta-lactamase TEM-1, SHV-11 and OXA-2 by agar dilution method; format: functional
Klebsiella pneumoniae [17] = test: Antimicrobial activity against carbapenem-resistant KPC-2 producing Klebsiella pneumoniae 526 transformant by agar dilution method; format: functional
Klebsiella pneumoniae [18] = test: Antimicrobial activity against carbapenem-resistant KPC-2 producing Klebsiella pneumoniae 531 transformant by agar dilution method; format: functional
Klebsiella pneumoniae [19] = test: Antimicrobial activity against carbapenem-resistant KPC-2 producing Klebsiella pneumoniae 469 transformant by agar dilution method; format: functional
Klebsiella pneumoniae [20] = test: Antimicrobial activity against carbapenem-resistant KPC-2 producing Klebsiella pneumoniae 475 ST 277 expressing beta-lactamase SHV-27, CTX-M-15 and OXA-4 by agar dilution method; format: functional

Row | Compound | MIC (Klebsiella pneumoniae [1]) [µg/mL] | MIC (Klebsiella pneumoniae [2]) [µg/mL] | MIC (Klebsiella pneumoniae [3]) [µg/mL] | MIC (Klebsiella pneumoniae [4]) [µg/mL] | MIC (Klebsiella pneumoniae [5]) [µg/mL] | MIC (Klebsiella pneumoniae [6]) [µg/mL] | MIC (Klebsiella pneumoniae [7]) [µg/mL] | MIC (Klebsiella pneumoniae [8]) [µg/mL] | MIC (Klebsiella pneumoniae [9]) [µg/mL] | MIC (Klebsiella pneumoniae [10]) [µg/mL] | MIC (Escherichia coli) [µg/mL] | MIC (Klebsiella pneumoniae [11]) [µg/mL] | MIC (Klebsiella pneumoniae [12]) [µg/mL] | MIC (Klebsiella pneumoniae [14]) [µg/mL] | MIC (Klebsiella pneumoniae [15]) [µg/mL] | MIC (Klebsiella pneumoniae [16]) [µg/mL] | MIC (Klebsiella pneumoniae [17]) [µg/mL] | MIC (Klebsiella pneumoniae [18]) [µg/mL] | MIC (Klebsiella pneumoniae [19]) [µg/mL] | MIC (Klebsiella pneumoniae [20]) [µg/mL] | other results
1 | C[C@@H](O)[C@H]1C(=O)N2C(C(=O)O)=C(S[C@@H]3CN[C@H](C(=O)Nc4cccc(C(=O)O)c4)C3)[C@H](C)[C@H]12 | 64 (≈ 135 µM) | 64 (≈ 135 µM) | 128 (≈ 269 µM) | 128 (≈ 269 µM) | 8 (≈ 16.8 µM) | 64 (≈ 135 µM) | 128 (≈ 269 µM) | 4 (≈ 8.41 µM) | 32 (≈ 67.3 µM) | 8 (≈ 16.8 µM) | 0.012 (≈ 0.0252 µM) | 8 (≈ 16.8 µM) | 4 (≈ 8.41 µM) | 256 (≈ 538 µM) | 4 (≈ 8.41 µM) | 64 (≈ 135 µM) | 8 (≈ 16.8 µM) | 2 (≈ 4.21 µM) | 4 (≈ 8.41 µM) | 128 (≈ 269 µM) | MIC (Klebsiella pneumoniae [13]): 8 µg/mL (≈ 16.8 µM)
2 | NCC[C@H](O)C(=O)N[C@@H]1C[C@H](N)[C@@H](O[C@H]2O[C@H](CN)[C@@H](O)[C@H](O)[C@H]2O)[C@H](O)[C@H]1O[C@H]1O[C@H](CO)[C@@H](O)[C@H](N)[C@H]1O [AMIKACIN] | 4 (≈ 6.83 µM) | 4 (≈ 6.83 µM) | 32 (≈ 54.6 µM) | 8 (≈ 13.7 µM) | 8 (≈ 13.7 µM) | 4 (≈ 6.83 µM) | 8 (≈ 13.7 µM) | < 2 | < 2 | > 64 | < 2 | 32 (≈ 54.6 µM) |  | 32 (≈ 54.6 µM) | 16 (≈ 27.3 µM) | 16 (≈ 27.3 µM) | 8 (≈ 13.7 µM) | 16 (≈ 27.3 µM) | 16 (≈ 27.3 µM) | < 2 | MIC (Klebsiella pneumoniae [13]): < 2 µg/mL
3 | C[C@H]1[C@H](NC(=O)/C(=N\OC(C)(C)C(=O)O)c2csc(N)n2)C(=O)N1S(=O)(=O)O [AZTREONAM] | > 64 | > 64 | > 64 | > 64 | 32 (≈ 73.5 µM) | > 64 | > 64 | > 64 | > 64 | > 64 | < 1 | > 64 | > 64 | > 64 | > 64 | > 64 | > 64 | 64 (≈ 147 µM) | 32 (≈ 73.5 µM) | > 64 | MIC (Klebsiella pneumoniae [13]): > 64 µg/mL
4 | CC(C)(O/N=C(\C(=O)N[C@@H]1C(=O)N2C(C(=O)[O-])=C(C[n+]3ccccc3)CS[C@H]12)c1csc(N)n1)C(=O)O [CEFTAZIDIME] | > 64 | > 64 | 16 (≈ 29.3 µM) | > 64 | 16 (≈ 29.3 µM) | > 64 | > 64 | > 64 | 16 (≈ 29.3 µM) | 16 (≈ 29.3 µM) | < 1 | 16 (≈ 29.3 µM) | > 64 | > 64 | 16 (≈ 29.3 µM) | 16 (≈ 29.3 µM) | 16 (≈ 29.3 µM) | 16 (≈ 29.3 µM) | > 64 | 16 (≈ 29.3 µM) | MIC (Klebsiella pneumoniae [13]): 16 µg/mL (≈ 29.3 µM)
5 | CO/N=C(\C(=O)N[C@@H]1C(=O)N2C(C(=O)O)=C(CSc3nc(=O)c(O)nn3C)CS[C@H]12)c1csc(N)n1 [CEFTRIAXONE] | > 64 | > 64 | > 64 | > 64 | 32 (≈ 57.7 µM) | > 64 | > 64 | 32 (≈ 57.7 µM) | > 64 | 32 (≈ 57.7 µM) | < 1 | 32 (≈ 57.7 µM) | 32 (≈ 57.7 µM) | > 64 | 8 (≈ 14.4 µM) | 16 (≈ 28.9 µM) | 32 (≈ 57.7 µM) | 16 (≈ 28.9 µM) | > 64 | 16 (≈ 28.9 µM) | 
